RTF Ca sens act: increases calcium sensitivity of human cardiac regulated thin filaments. P19429+P45379. IANBD-labeled TnC RTF fluorescence at EC20 calcium; 0% EC20 calcium, 100% full calcium. activation, % at 7.2 µM. 340,000 tested, 0.24% active. AID 493008;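 active = activation above the mean over all tested compounds plus 3 SD, cut at about 30% in these data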;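 also: rise in fluorescence read as greater calcium sensitivity of cardiac thin filaments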
CRFBP-R2 agonist: CRF-BP/CRF-R2 complex agonism; 350,000 tested, 0.46% active; HEK293 CRF-R2/CRF-BP, calcium dye fluorescence (FLIPR); percent of saturating CRF peptide response; AID 588473; activation, % at 13.2 µM;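 active = activation of at least 50%, plus an integration ratio under a set limit after plate pattern correction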;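 also: plate controls were neutral control wells without compound for no effect and CRF at EC100 for full effect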
Tn6 DDE FP: DD(E)-Tn6 binding inhibition, primary FP screen; Fibrin DD(E) TRITC-Tn6 fluorescence polarization displacement; inhibition, % at 8.3 µM; 370,000 tested, 0.21% active;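 active = inhibition above a per-campaign cutoff: mean of compounds within control limits plus 3 SD, cut at about 15% in these data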;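 also: 0% = median of all compound wells on the plate and 100% = blocking peptide control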
Target sequence (P02675 whole entry, looked up): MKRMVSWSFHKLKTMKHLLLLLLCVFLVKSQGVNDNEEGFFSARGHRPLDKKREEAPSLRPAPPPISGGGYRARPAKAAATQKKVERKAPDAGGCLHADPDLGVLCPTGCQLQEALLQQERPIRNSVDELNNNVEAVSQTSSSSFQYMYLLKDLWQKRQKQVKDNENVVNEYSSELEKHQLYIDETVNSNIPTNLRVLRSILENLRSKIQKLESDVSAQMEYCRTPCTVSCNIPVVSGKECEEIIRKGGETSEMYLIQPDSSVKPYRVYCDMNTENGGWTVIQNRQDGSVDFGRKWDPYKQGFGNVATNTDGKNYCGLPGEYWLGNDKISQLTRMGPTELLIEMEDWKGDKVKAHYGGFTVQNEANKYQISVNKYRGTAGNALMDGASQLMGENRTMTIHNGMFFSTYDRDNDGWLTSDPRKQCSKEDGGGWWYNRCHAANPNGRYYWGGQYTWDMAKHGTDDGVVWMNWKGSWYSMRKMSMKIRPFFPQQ
RTF Ca sens inh: cardiac RTF calcium desensitization. 340,000 tested, 0.12% active. inhibition, % at 7.15 µM. IANBD-labeled cardiac RTF, Ca2+ fluorescence. P19429+P45379;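 active = inhibition above the mean inhibition of all tested compounds plus 3 SD, cut at about 17% in these data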;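 also: assay run at fixed EC70 calcium of 1.6 mM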
CRFR2-BP antag: CRF-BP/CRF-R2 complex antagonism | HEK293 CRF-R2/CRF-BP, CRF-induced calcium fluorescence | inhibition, % at 11.8 µM | 350,000 tested, 0.59% active | AID 588475;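 active = inhibition of the ligand-induced calcium signal above about 50% at the single tested concentration, limit read from the data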
Tn7 DDE FP: inhibitors of Tn7 peptide binding to human fibrin DD(E). P02675. FP displacement of FITC-Tn7 peptide from fibrin DD(E); 0% = median of compound wells per plate. inhibition, % at 8.3 µM. 370,000 tested, 0.13% active. AID 720508;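 active = inhibition above the mean of compounds falling within the control limits plus 3 SD of them, cut at about 14% in these data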;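 also: 0% = plate median of compound wells and 100% = 10 µM Aha-Tn7 peptide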
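Assay system: Human fibrin DD(E) protein | Medium: Tris buffer with calcium and detergent, pH 7.8 | Reagent: 0.1 µM fluorescent Tn7 | Compound dosing: Single point at 8.3 µM | Times: 10 min preincubation, 3 h with tracer, room temperature | Detection: Fluorescence polarization of the labelled Tn7 tracer | Controls: Aha-Tn7 high control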
* marks the source's active call; other numbers are inactive results; i = inactive; · = no result given. An excerpt weighted towards active compounds, which were near 1.4% of everything screened.

SMILES	RTF Ca sens act	CRFBP-R2 agonist	Tn6 DDE FP	RTF Ca sens inh	CRFR2-BP antag	Tn7 DDE FP
Cc1ccc(S(=O)(=O)N2CCC(c3nc4c(nnn4Cc4ccccc4)c(=O)[nH]3)CC2)cc1	·	2	5	·	64*	-4
CCCCCCc1cc2cc(-c3nnc(-c4ccccc4O)o3)c(=O)oc2cc1O	58*	232*	1	-140	-234	-6
Cc1[nH]c2ccccc2c1/C=N/Nc1ccc([N+](=O)[O-])cc1S(=O)(=O)Nc1ccc(Cl)cc1	8	109*	4	-5	-141	7
COC(=O)c1cc2c(=O)c3ccccc3oc2nc1/C=C/N(C)C	48*	198*	-7	-41	-173	0
CSc1nc2c(=O)[nH]cnc2s1	·	·	9	·	·	2
CN1C/C(=C\c2ccc(N3CCOCC3)cc2)C(=O)/C(=C/c2ccc(N3CCOCC3)cc2)C1	16	66*	-8	-10	-85	-5
O=c1cc(CN2CCCc3ccccc32)nc2sccn12	62*	24	-3	-51	7	7
Cc1cc2c(c(C)c1Cl)C(c1ccc3c(c1)OCO3)CC(=O)O2 (stereo not given)	-4	-3	-2	2	-2	-5
Cc1cccc(Cn2cc(CN3CC(N(C)CCCOC(=O)c4cc5ccccc5o4)CS3(=O)=O)nn2)c1 (stereo not given)	·	·	-12	·	·	0
COc1ccc(-c2cc(C)no2)cc1S(=O)(=O)N1CCN(C(=O)c2ccco2)CC1	-4	-2	0	-3	75*	-5
CCN(C1CCCCC1)S(=O)(=O)CCNC(=O)c1ccc(OC)cc1	·	0	-1	·	6	-3
CC(=O)c1cccc(Nc2cc(C)nc3c(C)cccc23)c1	-4	-1	1	-1	109*	9
COC(=O)[C@]12C[C@H](CC(=O)N3CCCC3)C(=O)N(Cc3cccc4ccccc34)C1=C[C@H](COCc1ccccc1)O[C@@H]2C	·	·	7	·	·	-5
CC(C)C(=O)N1CCC1(C)C(=O)Nc1cccc(Oc2ccccc2)c1 (stereo not given)	·	·	-4	·	·	-5
CCOc1cc(/C=C2\C(=N)N3N=C(S(C)(=O)=O)SC3=NC2=O)ccc1OCCOc1cccc(OC)c1	5	0	1	-3	27	0
Cc1c(-n2cc(C(=O)c3ccccc3O)cc(C#N)c2=O)c(=O)n(-c2ccccc2)n1C	12	139*	-2	-3	23	-2
COc1ccc(-n2c(COc3ccc(C)cc3)nnc2SCC(=O)Nc2ccc(S(=O)(=O)Nc3cc(C)nc(C)n3)cc2)cc1	·	·	5	·	·	3
COC(=O)[C@]12C[C@H](CC(=O)N3CCCCC3)C(=O)N(Cc3cccc4ccccc34)C1=C[C@H](C(C)(C)C)O[C@@H]2C	·	·	-6	·	·	3
COc1ccc(-c2cc(C(F)(F)F)c3c(N)c(C(=O)NCCSC)sc3n2)cc1	63*	66*	3	-77	-67	-9
CSc1ccc(CCNC(=O)c2ccc(CS(=O)Cc3ccc(Cl)cc3)o2)cc1 (stereo not given)	-1	2	-6	-1	80*	-2
COc1ccc(Cl)cc1C(=O)OCC(=O)N(CC(C)C)c1c(N)n(Cc2ccccc2)c(=O)[nH]c1=O	2	-3	3	-3	-18	11
Cc1cccc(NC(=O)c2cc(S(=O)(=O)c3ccccc3)ccc2Cl)c1	3	1	-2	-1	62*	-3
CC(=O)NC1CCCCN(C(C)C)C1=O (stereo not given)	·	·	7	·	·	-2
c1ccc2cc(Cn3ccc4ccc(-c5ccc6cc[nH]c6c5)cc43)ccc2c1	·	·	-3	·	·	9
COc1ccccc1N1C(=O)C2C(C(=O)c3ccccc3)=NN(c3ccc(Br)cc3)C2C1=O (stereo not given)	·	40	4	·	-17	8
SMILES	RTF Ca sens act	CRFBP-R2 agonist	Tn6 DDE FP	RTF Ca sens inh	CRFR2-BP antag	Tn7 DDE FP
CCSc1cc(N2CCCC2)nc(-c2ccc(C)cc2)n1	0	5	-2	-4	-77	4
COc1ccccc1-c1c(C)nn2c(N3CCCCCC3)cc(C)nc12	7	-2	-1	-2	30	0
NC(=O)c1ccc(NCc2ccco2)c([N+](=O)[O-])c1	-5	-5	-2	-5	71*	-5
O=C(Nc1ccc(F)cc1)C(CCc1ccccc1)N1CCN(c2cccc(C(F)(F)F)n2)CC1 (stereo not given)	·	·	-2	·	·	-7
CCCCCCN1C=CC(=C/C=C(\C#N)C(=O)OCC)C=C1	141*	247*	-1	-262	-261	-80
O=C(c1cccc([N+](=O)[O-])c1)c1ccc2c(c1)OCCOCCOCCO2	·	1	0	·	58*	-2
Cc1cc(C)nc(/N=C(\N)Nc2ccc(CC(=O)OC(C)C)cc2)n1	-1	101*	-5	-12	-6	10
CC(NCC(=O)Nc1ccccc1C(=O)NC1CC1)c1cccc(Cl)c1 (stereo not given)	3	0	4	-11	66*	-4
N#Cc1cc(C(=O)c2ccccc2O)cn(-c2ccc(Cl)cc2)c1=O	·	53*	11	·	-13	0
COc1ccc(-n2c(C)cc(/C=C3/SC(=S)N(C)C3=O)c2C)cc1	3	58*	4	-2	-47	-1
CCOC(=O)[C@]12CCCC=C1N(Cc1ccco1)C(=O)[C@H](CC(=O)N1CCN(C(=O)c3ccco3)CC1)C2	·	·	3	·	·	-1
CCCCOCCCNC(=O)C[C@@H]1C(=O)N2CCCC3=C2[C@@]1(C(=O)OC)CCCC3	·	·	-9	·	·	-2
COc1cc(-c2c(C(=O)c3ccccc3)[nH]c(N)c2C(N)=O)ccc1O	·	·	-2	·	·	-2
N#CCCN(CCC#N)C(=O)C1c2ccccc2Oc2ccccc21	12	-1	59*	-22	13	10
COc1ccccc1C1SCCN1S(=O)(=O)c1ccccc1 (stereo not given)	·	-1	3	·	108*	4
CCNC(=S)N(CCc1ccc(S(N)(=O)=O)cc1)C1CC(=O)N(c2ccccc2)C1=O (stereo not given)	-1	97*	7	-1	-95	-5
O=C(NNC(=S)NC(=O)c1ccccc1)c1ccc([N+](=O)[O-])cc1	5	40	6	2	21	3
Cc1ccc(/C=C/c2ccc(N(C)C)cc2)[n+](C)c1	39*	6	-4	-54	-13	-19
O=C(O)c1ccc(NC(=O)c2cccc(S(=O)(=O)Nc3ccc(C(=O)O)cc3)c2)cc1	-5	0	5	0	4	-3
CN(/N=C/c1ccc(Cl)cc1)c1ncc(Cl)cc1C(F)(F)F	-7	0	8	0	-25	6
CCCCCNC1=CC(=O)CC(c2ccccc2)C1 (stereo not given)	0	-1	1	-3	81*	-3
CCOc1cc(/C=C(/C#N)C(=O)Nc2ccc(O)cc2)cc(Br)c1O	7	96*	-6	-9	-81	-3
